In article PMC2720137 (Cancer cell, 2008):

Legend:
[1] = system: MCF10A cells expressing p110α-H1047R I800M; test: MCF10A EGF-independent growth; format: cell-based, human; conditions: media lacking EGF, Alamar Blue
Summary of the method: (§1)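 MCF10A cells were retrovirally transduced with pMIG p110α-H1047R mutants (IRES-GFP) after EcoR nucleofection, then FACS-sorted to >95% GFP+. Cells were seeded at 2 × 10^3 per 96-well in growth medium, and after 2 days switched to EGF-free medium with PI3K inhibitors (DMSO stocks 1:1000). Every 2 days: resazurin (120 µg/ml stock, 1:20) added for 2 h at 37°C plus 15 min RT, fluorescence read at ex 520/em 590 nm, and medium refreshed. Mean ± SEM.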

[2] = system: MCF10A cells expressing p110α-H1047R L814C; test: MCF10A EGF-independent growth; format: cell-based, human; conditions: media lacking EGF, Alamar Blue
Summary of the method: as §1

[3] = system: phospho-Akt (Thr308, Ser473) in I800L MCF10A cells; test: Phospho-Akt western blot, I800L MCF10A cell line; format: cell-based, human; conditions: for resistance of phospho-Akt levels: 1 hour treatment, serial dilutions; for change in inhibitor sensitivity of phospho-308 Akt: seen in phospho-308 Akt but not phospho-473
[4] = system: phospho-Akt (Thr308, Ser473) in I800M MCF10A cells; test: Phospho-Akt western blot, I800M MCF10A cell line; format: cell-based, human; conditions: 1 hour treatment, serial dilutions
[5] = target: Myc-tagged p110α-H1047R I800L (Homo sapiens, UniProt P42336, H1047R/I800L); test: In vitro PI3K assay, I800L mutant; format: biochemical; conditions: I800L vs p110α-H1047R, 10 μM ATP
[6] = system: phospho-Akt (Thr308, Ser473) in L814C MCF10A cells; test: Phospho-Akt western blot, L814C MCF10A cell line; format: cell-based, human; conditions: 1 hour treatment, serial dilutions
[7] = system: MCF10A cells expressing p110α-H1047R I800L; test: MCF10A EGF-independent growth; format: cell-based, human; conditions: media lacking EGF, Alamar Blue
Summary of the method: as §1

[8] = system: YRP1-pURA3-2μ-GAL1-p110αH1047R-CAAX; test: Reverse halo assay; format: cell-based, S. cerevisiae; conditions: 10 μl of a 10 mM DMSO stock spotted on cellulose disc, SD −URA +Galactose
[9] = system: p110α; conditions: ref Brunn et al., 1996; Vlahos et al., 1994; cited from earlier work
[10] = system: S. cerevisiae overexpressing membrane-localized p110α; conditions: ref Rodriguez-Escudero et al., 2005; cited from earlier work
[11] = system: phospho-Akt in p110α-expressing MCF10A cell lines; format: cell-based, human; conditions: 30 μM PI-103, 1 hour, after 24 hours EGF starvation, all cell lines
Summary of the method: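 GFP-sorted MCF10A lines transduced with p110α mutants, at 40-70% confluence, were starved 24 h in MCF10A medium lacking EGF and insulin. They were then given normal growth medium and/or inhibitor (DMSO control) for 60 min. Cells were lysed in PI3K lysis buffer (50 mM Tris pH 7.4, 300 mM NaCl, 1% Triton X-100, phosphatase/protease inhibitors) and western blotted for phospho-Akt.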

[12] = system: drug-permeablized YRP1 strain expressing p110α-CAAX; test: Rescue of PI3K-induced growth inhibition, yeast serial dilutions; format: cell-based, S. cerevisiae; conditions: 5 μM PI-103, galactose
[13] = system: Myc-tagged p110α-H1047R I800M; format: biochemical, human; conditions: I800M vs p110α-H1047R, 10 μM ATP
[14] = system: wild-type AFS92 strain expressing p110α-CAAX; test: Rescue of PI3K-induced growth inhibition, yeast serial dilutions; format: cell-based, S. cerevisiae; conditions: 5 μM PI-103, galactose
[15] = system: Myc-tagged p110α-H1047R L814C; format: biochemical, human; conditions: L814C vs p110α-H1047R, 10 μM ATP
[16] = system: PI4KIIIβ with the mutation corresponding to Y836M; conditions: ref Balla et al., 2008; cited from earlier work

Chain of Myc-tagged p110α-H1047R I800L (P42336 whole entry I800L/H1047R): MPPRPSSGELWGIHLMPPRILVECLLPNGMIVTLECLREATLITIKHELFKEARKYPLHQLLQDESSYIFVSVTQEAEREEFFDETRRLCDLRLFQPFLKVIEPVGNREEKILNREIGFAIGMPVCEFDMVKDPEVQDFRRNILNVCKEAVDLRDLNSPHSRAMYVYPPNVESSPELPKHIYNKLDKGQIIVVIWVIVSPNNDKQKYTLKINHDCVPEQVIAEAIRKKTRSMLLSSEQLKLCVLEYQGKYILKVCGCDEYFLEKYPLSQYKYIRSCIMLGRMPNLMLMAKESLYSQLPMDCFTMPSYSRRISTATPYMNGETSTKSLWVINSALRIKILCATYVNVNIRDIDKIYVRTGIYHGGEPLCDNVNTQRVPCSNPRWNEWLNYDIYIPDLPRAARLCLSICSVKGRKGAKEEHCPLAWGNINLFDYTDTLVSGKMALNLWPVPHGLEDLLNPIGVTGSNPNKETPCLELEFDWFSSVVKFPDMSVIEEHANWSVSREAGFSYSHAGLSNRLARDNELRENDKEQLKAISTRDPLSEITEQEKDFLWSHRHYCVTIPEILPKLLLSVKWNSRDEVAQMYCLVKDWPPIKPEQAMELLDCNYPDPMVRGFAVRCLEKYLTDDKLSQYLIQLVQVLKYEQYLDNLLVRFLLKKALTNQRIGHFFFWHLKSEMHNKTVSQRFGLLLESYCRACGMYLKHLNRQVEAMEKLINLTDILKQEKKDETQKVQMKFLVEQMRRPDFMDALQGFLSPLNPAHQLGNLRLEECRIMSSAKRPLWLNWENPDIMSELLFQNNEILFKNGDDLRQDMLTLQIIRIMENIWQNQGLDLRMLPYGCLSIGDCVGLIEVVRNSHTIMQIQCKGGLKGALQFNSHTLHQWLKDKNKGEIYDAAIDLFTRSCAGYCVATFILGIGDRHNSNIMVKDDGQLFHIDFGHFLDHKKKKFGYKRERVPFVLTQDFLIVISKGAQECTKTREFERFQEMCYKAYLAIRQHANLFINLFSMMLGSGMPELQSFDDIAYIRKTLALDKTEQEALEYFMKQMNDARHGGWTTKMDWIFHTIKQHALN

Compound	inhibitor resistance of EGF-independent growth [1]	sensitization of cell growth [2]	resistance of phospho-Akt levels [3]	resistance of phospho-Akt levels [4]	sensitization of phospho-Akt levels [6]	growth halo in reverse halo assay [8]	decrease in inhibitor potency (mutant IC50 / WT IC50) [13]	decrease in inhibitor potency (mutant IC50 / WT IC50) [5]	inhibitor resistance of EGF-independent growth [7]	other results
Cn1c(=O)n(-c2ccc(C(C)(C)C#N)cc2)c2c3cc(-c4cnc5ccccc5c4)ccc3ncc21 [BEZ-235]	less dramatic	minimal or no sensitization	Significant resistance is not observed	Significant resistance is not observed	sensitization is seen					change in inhibitor sensitivity of phospho-308 Akt [3]: sensitization; change in inhibitor sensitivity in vitro [5]: sensitized; inhibitor sensitization of EGF-independent growth [7]: sensitized
O=c1cc(N2CCOCC2)oc2c(-c3ccccc3)cccc12 [LY294002, 2-(4-morpholinyl)-8-phenyl-4H-1-benzopyran-4-one]						did not produce growth halos				potency as inhibitor of p110α and other PI3K family members [9]: only a μM inhibitor; reversal of p110α-induced growth inhibition [10]: partially reversed
Oc1cccc(-c2nc(N3CCOCC3)c3oc4ncccc4c3n2)c1 [PI-103]	less dramatic	minimal or no sensitization	Significant resistance is not observed	Significant resistance is not observed			5-10 fold	5-10 fold	less dramatic	change in inhibitor sensitivity of phospho-308 Akt [3]: Slight resistance; block of phospho-Akt stimulation by EGF-containing media [11]: blocked; rescue of PI3K-induced growth inhibition [12]: completely rescues growth; rescue of PI3K-induced growth inhibition [14]: only partially rescues growth
Cc1ccc([N+](=O)[O-])cc1S(=O)(=O)N(C)/N=C/c1cnc2ccc(Br)cn12 [PIK-75]						produced only a thin ring of growth				
COc1ccc2c(c1OC)N=C(NC(=O)c1cccnc1)N1CCN=C21 [PIK-90]	most pronounced	strong sensitization	approximately 3 fold		approximately 5 fold		5-10 fold	5-10 fold	most pronounced	drug sensitization (mutant IC50 / WT IC50) [15]: more than 10 fold
CC(=O)Nc1nc(C)c(-c2ccc(Cl)c(S(=O)(=O)NCCO)c2)s1 [PIK-93]	most pronounced	strong sensitization	approximately 3 fold	approximately 10 fold	~30 fold		5-10 fold	5-10 fold	most pronounced	drug resistance of active mutant kinase [16]: resistant; drug sensitization (mutant IC50 / WT IC50) [15]: approximately 100 fold
COC[C@H]1OC(=O)c2coc3c2[C@@]1(C)C1=C(C3=O)[C@@H]2CCC(=O)[C@@]2(C)C[C@H]1OC(C)=O [wortmannin]						did not produce growth halos				drug resistance of active mutant kinase [16]: resistant
